Results as given in ChEMBL document CHEMBL1125042, “Hypolipidemic activity of rifamycin derivatives” (J Med Chem, 1990).
≈ marks a conversion by molar mass, not a printed value.

Key:
[1] = system: Rattus norvegicus; test: Tested for hypolipidemic activity in male rats, cholesterol was determined in serum at 10 mg/kg; type: functional
How it was run: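 Groups of eight male Wistar rats (200–230 g) dosed orally in PEG 400, either daily for 7 days (killed 24 h after the last dose) or for 4 days with a second dose on day 4 (killed 16 h later). Fasted 16 h. Paired sera pooled, lipoproteins separated by ultracentrifugation (1.006 and 1.040 g/cm³), HDL taken as the infranatant. Cholesterol measured enzymatically; % vs vehicle, mean ± SEM of four pools.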

[2] = system: Rattus norvegicus; test: Hypolipidemic activity was determined in male rats, and high-density lipoprotein level was determined at 10 mg/kg; type: functional
How it was run: (§1)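 Male Wistar rats (200–230 g), eight per group, were dosed orally in PEG 400 at 8 a.m. for 4 days, plus a second dose at 4 p.m. on day 4. Rats were fasted 16 h and killed 16 h after the last dose. Sera from pairs of rats were pooled. LDL (up to 1.040 g/cm³) was separated by ultracentrifugation and the HDL infranatant taken. Cholesterol was measured enzymatically. Results are % versus vehicle control, mean ± SEM of four pools, Student's t test.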

[3] = system: Rattus norvegicus; test: Hypolipidemic activity was determined in male rats, and low-density lipoprotein level was determined at 10 mg/kg; type: functional; how it was run: as §1
[4] = Inhibitory activity against RNA polymerase was determined; parameters: species or system Escherichia coli
How it was run: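 E. coli DNA-dependent RNA polymerase inhibition measured in vitro on ether-extracted, permeabilized E. coli cells.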

[5] = system: Staphylococcus aureus; test: Antibacterial activity against Staphylococcus aureus 10B; type: functional
How it was run: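 Agar dilution on DST agar with 2-fold drug dilutions. Inoculum of 10⁴ viable S. aureus 10B was taken from liquid-nitrogen stock, thawed 30 min and not subcultured. It was applied by multipoint replicator and incubated overnight at 37 °C. MIC is the lowest concentration inhibiting growth relative to control cultures.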

Row | IC50 [4] [µg/mL] | MIC [5] [µg/mL] | SMILES | Activity [1] [%] | Activity [2] [%] | Activity [3] [%]
1 | 8 (≈ 8.69 µM) | 2 (≈ 2.17 µM) | COC1CCOC2(C)Oc3c(C)c(O)c4c(O)c(c(N5CCN(Cc6c(C)cc(C)cc6C)CC5)c(O)c4c3C2=O)NC(=O)C(C)CCCC(C)C(O)C(C)C(O)C(C)C(OC(C)=O)C1C (centres undefined) | -30 | -27 | -32
2 | – | 2 (≈ 2.19 µM) | COC1/C=C/OC2(C)Oc3c(C)c(O)c4c(O)c(c(N5CCN(Cc6c(C)cc(C)cc6C)CC5)c(O)c4c3C2=O)NC(=O)/C(C)=C\C=C\C(C)C(O)C(C)C(=O)C(C)C(OC(C)=O)C1C (centres undefined) | -18 | -23 | -1
3 | > 100 | > 128 | CC(=O)OC1C(C)C2/C=C/OC3(C)Oc4c(C)c(O)c5c(O)c(c(N6CCN(Cc7c(C)cc(C)cc7C)CC6)c(O)c5c4C3=O)NC(=O)/C(C)=C\C=C\C(C)C(O)C(C)C(O2)C1C (centres undefined) | 0 | -4 | -9
